Results on 39 molecules are retold here after ChEMBL document CHEMBL1126749, “Synthesis and structure-activity relationships of nonpeptide, potent triazolone-based angiotensin II receptor antagonists” (J Med Chem, 1993).

In test [1] the target is T1, Type-1 angiotensin II receptor B (Rattus norvegicus, UniProt P29089).
T1 sequence (P29089 whole entry): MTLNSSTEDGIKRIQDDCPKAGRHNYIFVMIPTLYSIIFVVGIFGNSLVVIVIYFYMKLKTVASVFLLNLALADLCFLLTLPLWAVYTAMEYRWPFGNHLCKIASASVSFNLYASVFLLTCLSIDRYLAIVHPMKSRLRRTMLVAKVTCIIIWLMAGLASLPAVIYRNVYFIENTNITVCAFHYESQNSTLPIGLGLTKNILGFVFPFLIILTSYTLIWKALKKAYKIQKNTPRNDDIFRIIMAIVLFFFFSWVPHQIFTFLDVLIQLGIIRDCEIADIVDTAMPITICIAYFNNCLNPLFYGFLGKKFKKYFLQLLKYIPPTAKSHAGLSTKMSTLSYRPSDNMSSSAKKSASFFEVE
Kind of test: Inhibition of [125I]angiotensin-II binding to the angiotensin II receptor type 1 in rat uterine membranes. The test is classed as cell membranes, Membrane.

The target in test [2] is Angiotensin II receptor (Oryctolagus cuniculus). The experiment in a line: Antagonism of angiotensin-II mediated contraction of rabbit aortic rings expressed as pA2 (in vitro).
Test [3] relates to Rattus norvegicus. Kind of test: In vivo inhibition of pressor response to AII in rats following intragastric administration. Type of test: functional. The settings on record: po, read-out: ID50 (the source's name). Put shortly: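 Male Sprague-Dawley rats anesthetized with methohexital 30 mg/kg ip. Femoral artery and vein catheterized, restrained, and allowed 3 h recovery. Arterial pressure recorded continuously, 1 h baseline, then AII infused at 50 ng/kg/min iv. Compound given intragastrically at 1-10 mg/kg. Change in mean arterial pressure compared at time points before and after dosing.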

Usually IC50 stands for the concentration that gives 50% inhibition. One may read the pA2 as a measure of antagonist potency on a negative log scale. Consider `CCCCc1nn(CCCCC(=O)O)c(=O)n1Cc1ccc(-c2ccccc2-c2nn[nH]n2)cc1`, for which, in test [1], the concentration for half-maximal inhibition (IC50) is 12 nM. Moreover, in test [2], the pA2 was determined as 8.
In the same order, the values of `CCCCc1nn(CC(=O)C23C[C@H]4C[C@@H](C2)C[C@@H](C3)C4)c(=O)n1Cc1ccc(-c2ccccc2-c2nn[nH]n2)cc1` are 25 nM and 8.1.
In test [1], `CCCCc1nn(CC(OCC)c2ccccc2)c(=O)n1Cc1ccc(-c2ccccc2-c2nn[nH]n2)cc1` (stereo not given) displayed an IC50 of 15 nM.
Regarding `CCCCc1nn(CC(OC)c2ccccc2)c(=O)n1Cc1ccc(-c2ccccc2-c2nn[nH]n2)cc1` (stereo not given), the IC50 in test [1] was 12 nM. This molecule also showed a pA2 in test [2] of 7.8.
The matching figures for `CCCCc1nn(CC(O)c2ccccc2)c(=O)n1Cc1ccc(-c2ccccc2-c2nn[nH]n2)cc1` (stereo not given): 3.6 nM and 8.3.
For `CCCCc1nn(CC(O)c2cc(OC)ccc2OC)c(=O)n1Cc1ccc(-c2ccccc2-c2nn[nH]n2)cc1` (stereo not given), in test [1], the IC50 turned out to be 22 nM. This molecule came in with a pA2 in test [2] of 8.1.
As for `CCCCc1nn(C(Cc2ccccc2)C(=O)c2ccccc2)c(=O)n1Cc1ccc(-c2ccccc2-c2nn[nH]n2)cc1` (stereo not given), the IC50 in test [1] came to 5800 nM.
The molecule `CCCCc1nn(CCC2CCCCC2)c(=O)n1Cc1ccc(-c2ccccc2-c2nn[nH]n2)cc1` showed a half-maximal inhibitory concentration (IC50) in test [1] of 18 nM. The same molecule came in with a pA2 in test [2] of 7.9.
With `CCCCc1nn(CC(=O)OC(C)(C)C)c(=O)n1Cc1ccc(-c2ccccc2-c2nn[nH]n2)cc1`, the IC50 in test [1] is 16 nM. The same molecule had a pA2 in test [2] of 7.1.
In turn, `CCCCc1nn(CC(OCC(=O)O)c2ccccc2)c(=O)n1Cc1ccc(-c2ccccc2-c2nn[nH]n2)cc1` (stereo not given) returned an IC50 in test [1] of 30 nM.
As for `CCCCc1nn(CC(OCCC)c2ccccc2)c(=O)n1Cc1ccc(-c2ccccc2-c2nn[nH]n2)cc1` (stereo not given), the concentration for half-maximal inhibition (IC50) in test [1] is 45 nM. For the same molecule, the pA2 in test [2] is listed as 8.1.
On to `CCCCc1nn(C(CC(=O)OCC)C(=O)c2ccccc2)c(=O)n1Cc1ccc(-c2ccccc2-c2nn[nH]n2)cc1` (stereo not given), for which the 50% inhibitory concentration (IC50) in test [1] was 36 nM. The pA2 in test [2] worked out at 7.8.
Take `CCCCc1nn(CCCc2ccccc2)c(=O)n1Cc1ccc(-c2ccccc2-c2nn[nH]n2)cc1`: the half-maximal inhibitory concentration (IC50) in test [1] turned out to be 18 nM. This molecule also returned a pA2 in test [2] of 8.
In the same order, the values of `CCCCc1nn(CCc2ccccc2)c(=O)n1Cc1ccc(-c2ccccc2-c2nn[nH]n2)cc1` are 3.1 nM and 9.8.
In turn, `CCCCc1nn(CC(=O)c2cc(OC)ccc2OC)c(=O)n1Cc1ccc(-c2ccccc2-c2nn[nH]n2)cc1` had an IC50 in test [1] of 21 nM. In addition, the pA2 in test [2] is listed as 8.
The matching figures for `CCCCc1nn(Cc2ccccc2)c(=O)n1Cc1ccc(-c2ccccc2-c2nn[nH]n2)cc1`: 16 nM and 8.1.
In the same order, the values of `CCCCc1nn(CC(OCc2ccccc2)c2ccccc2)c(=O)n1Cc1ccc(-c2ccccc2-c2nn[nH]n2)cc1` (stereo not given) are 280 nM and 7.7.
As for `CCCCc1nn(C/C=C/c2ccccc2)c(=O)n1Cc1ccc(-c2ccccc2-c2nn[nH]n2)cc1`, the concentration for half-maximal inhibition (IC50) in test [1] was 290 nM.
Still for that read-out and setting: as for `CCCCc1nn(CCCCC(=O)OC)c(=O)n1Cc1ccc(-c2ccccc2-c2nn[nH]n2)cc1`, the figure is 4.4 nM.
Turning to `CCCCc1nn(CC(OCC(=O)OCC)c2ccccc2)c(=O)n1Cc1ccc(-c2ccccc2-c2nn[nH]n2)cc1` (stereo not given), the concentration for half-maximal inhibition (IC50) in test [1] worked out at 180 nM. Also, in test [2], the pA2 was determined as 8.3.
In the same order, the values of `CCCCc1nn(CC(=O)OCC)c(=O)n1Cc1ccc(-c2ccccc2-c2nn[nH]n2)cc1` are 9 nM and 7.8.
The matching figures for `CCCCCCCCn1nc(CCCC)n(Cc2ccc(-c3ccccc3-c3nn[nH]n3)cc2)c1=O`: 170 nM and 8.5.
In the same order, the values of `CCCCc1nn(CC(=O)O)c(=O)n1Cc1ccc(-c2ccccc2-c2nn[nH]n2)cc1` are 91 nM and 7.8.
In turn, `CCCCc1nn(CCCCCC(=O)OCC)c(=O)n1Cc1ccc(-c2ccccc2-c2nn[nH]n2)cc1` displayed an IC50 in test [1] of 9.8 nM. Besides, in test [2], the pA2 is 7.6.
In the same order, the values of `CCCCc1nn(CCCCCC(=O)O)c(=O)n1Cc1ccc(-c2ccccc2-c2nn[nH]n2)cc1` are 17 nM and 8.7.
In the same order, the values of `CCCCCCn1nc(CCCC)n(Cc2ccc(-c3ccccc3-c3nn[nH]n3)cc2)c1=O` are 8.7 nM and 8.9.
In the case of `CCCCc1nn(CCCC)c(=O)n1Cc1ccc(-c2ccccc2C(=O)O)cc1`, the half-inhibitory concentration (IC50) in test [1] is 101 nM. For the same molecule, the pA2 in test [2] came out at 7.
The molecule `CCCCc1nn(C(C)(C)C(=O)c2ccccc2)c(=O)n1Cc1ccc(-c2ccccc2-c2nn[nH]n2)cc1` had an IC50 in test [1] of 43 nM. Further, the pA2 in test [2] was 7.7.
In the same order, the values of `CCCCc1nnc(O)n1Cc1ccc(-c2ccccc2-c2nn[nH]n2)cc1` are 42 nM and 7.1.
The matching figures for `CCCCCn1nc(CCCC)n(Cc2ccc(-c3ccccc3-c3nn[nH]n3)cc2)c1=O`: 5.6 nM and 9.
In the same order, the values of `CCCCc1nnc(O)n1Cc1ccc(-c2ccccc2C(=O)O)cc1` are 1500 nM and 5.5.
With `CCCCc1nn(CCC(C)CC(C)(C)C)c(=O)n1Cc1ccc(-c2ccccc2-c2nn[nH]n2)cc1` (stereo not given), the half-inhibitory concentration (IC50) in test [1] is 35 nM. In addition, the pA2 in test [2] is reported as 7.9.
The molecule `CCCCc1nn(CCC)c(=O)n1Cc1ccc(-c2ccccc2-c2nn[nH]n2)cc1` had a half-maximal inhibitory concentration (IC50) in test [1] of 15 nM. This molecule also displayed a pA2 in test [2] of 8.2.
Consider `CCCCc1nn(Cc2ccc3ccccc3c2)c(=O)n1Cc1ccc(-c2ccccc2-c2nn[nH]n2)cc1`, for which the concentration for half-maximal inhibition (IC50) in test [1] was 280 nM. The pA2 in test [2] was found to be 6.5.
As for `CCCCc1nn(CC2CC2)c(=O)n1Cc1ccc(-c2ccccc2-c2nn[nH]n2)cc1`, the 50% inhibitory concentration (IC50) in test [1] was determined as 15 nM.
Take `CCCCc1nn(CCCC)c(=O)n1Cc1ccc(-c2ccccc2-c2nnn[nH]2)cc1`: the concentration for half-maximal inhibition (IC50) in test [1] amounted to 5.1 nM. The ED50 in test [3] was 2.1 mg/kg.
Turning to `CCCCc1nn(CC(=O)c2ccccc2)c(=O)n1Cc1ccc(-c2ccccc2-c2nn[nH]n2)cc1`, in test [1], the IC50 is 7.9 nM.
For `CCCCc1nn(C(C)CC)c(=O)n1Cc1ccc(-c2ccccc2-c2nn[nH]n2)cc1` (stereo not given), the IC50 in test [1] was 10 nM. In addition, the pA2 in test [2] came out at 8.7.
`CCCCc1nn(C(C)C)c(=O)n1Cc1ccc(-c2ccccc2-c2nnn[nH]2)cc1` displayed an IC50 in test [1] of 20 nM.
